Compound activity from PubChem.
ERa coact inh – ERα–SRC-1 coactivator interaction inhibitors, primary screen, biochemical, TR-FRET, ERα LBD, estradiol-bound; Estrogen receptor (Homo sapiens), P03372; TR-FRET ER-alpha LBD / SRC-1 peptide; inhibition, % at 25.6 µM; hit rate 1.7% among 86,000; in the data active = inhibition above about 50%;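 note: 0% = receptor plus peptide control and 100% = peptide only without receptor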
Target sequence (P03372 whole entry, looked up, the tested form may be a part): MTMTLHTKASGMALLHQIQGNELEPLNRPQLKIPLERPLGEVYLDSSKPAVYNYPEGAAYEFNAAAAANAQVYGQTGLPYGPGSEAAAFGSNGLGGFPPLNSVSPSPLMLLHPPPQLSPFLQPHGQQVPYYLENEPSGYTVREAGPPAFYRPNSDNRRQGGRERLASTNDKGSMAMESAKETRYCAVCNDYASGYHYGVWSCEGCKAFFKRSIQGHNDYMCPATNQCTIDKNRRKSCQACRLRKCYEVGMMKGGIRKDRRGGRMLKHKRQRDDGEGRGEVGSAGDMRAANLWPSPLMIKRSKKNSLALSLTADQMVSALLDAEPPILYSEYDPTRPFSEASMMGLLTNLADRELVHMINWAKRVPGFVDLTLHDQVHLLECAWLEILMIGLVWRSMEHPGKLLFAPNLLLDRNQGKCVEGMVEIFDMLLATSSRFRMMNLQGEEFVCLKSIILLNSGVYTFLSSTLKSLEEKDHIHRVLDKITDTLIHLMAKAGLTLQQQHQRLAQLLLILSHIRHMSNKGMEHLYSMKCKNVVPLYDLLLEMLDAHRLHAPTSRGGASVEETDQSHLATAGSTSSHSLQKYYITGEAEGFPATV
Lung fibro prol – antiproliferative effect on LL 47 fibroblasts – human, LL 47 cells, CellTiter-Glo luminescence, primary screen; hit rate 1.1% among 85,000; viability, % at 10 µM; LL 47 human lung fibroblast viability, ATP luminescence; active compounds read low;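 active = viability at or below 50% in the single dose screen; inactive = viability above 50%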;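 note: compound exposure lasted 72 h before the ATP readout; 100% = median luminescence of untreated cell-only wells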
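Times – overnight cell rest, 72 h compound treatment at 37 °C · Test system – human lung fibroblast line LL 47, low passage · Amount – 1,150 cells in each well · Controls – cell-only wells, no compound · Doses – 0.1% DMSO in all compound wells · Measured by – CellTiter-Glo luminescence · Buffer or medium – IMEM plus 15% FBS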
ERa coact pot – enhancers of ERα–SRC-1 coactivator binding, primary screen, biochemical, TR-FRET, ERα LBD, low estradiol; hit rate 1.3% among 86,000; TR-FRET ERalpha-LBD/SRC-Cy5 coactivator binding, 2 h; 100 = basal binding, no effect; Estrogen receptor (Homo sapiens), P03372; coactivator binding (% of control), % at 25.6 µM; in the data active = activity above about 200%;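 note: binding measured in presence of low estradiol as agonist stimulus; 0% = peptide alone without receptor and 100% = receptor with peptide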
HUVEC inhibit – inhibitors of HUVEC proliferation, primary screen, cell-based, 384-well | CellTiter-Glo luminescence, 72 h; active compounds read low | viability, % at 10 µM (by protocol) | hit rate 1.1% among 86,000 | AID 648, 2007;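 active = viability at or below 30%; inactive = viability above 30%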;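 note: 100% = median luminescence of DMSO-only cell control wells on each plate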
H69AR growth 86K – proliferation blockers of H69AR lung cancer cells, primary screen, cell-based, human, 86K library | H69AR lung tumor viability, ATP luminescence, 72 h; active compounds read low | viability, % at 10 µM | hit rate 6% among 85,000;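 active = viability at or below 40%; inactive = viability above 40%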;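 note: multidrug resistant small cell line overexpressing MRP-1 efflux transporter; 100% = mean luminescence of untreated control wells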
ERb coact inh – inhibitors of ERβ-SRC1 coactivator interaction, primary screen, biochemical, TR-FRET, ERβ LBD, SRC-1 peptide; Estrogen receptor beta (Homo sapiens), Q92731; inhibition, % at 25.6 µM; TR-FRET ER-beta LBD / SRC1-Cy5 peptide binding; receptor agonist-loaded with 1 µM estradiol; AID 633, 2007; hit rate 1.3% among 86,000;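 active = compounds whose percent inhibition of the receptor-coactivator binding signal exceeds about 50% in the single-dose screen, limit read from the data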;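 note: 0% = receptor plus peptide wells without compound and 100% = peptide-only wells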
The depositor's hits bear a star; / = not tested or not shown; [ ] = remark or other dose. Rows were chosen to be rich in hits. Some 9.2% of all compounds tested hit in one or more screens of this group.

SMILES	ERa coact inh	Lung fibro prol	ERa coact pot	HUVEC inhibit	H69AR growth 86K	ERb coact inh
Cn1c(=O)c2c(ncn2CCCc2ccccc2)n(C)c1=O	-19.7	99.4	222.2*	102.7	94.0	-16.6
FC(F)(F)c1cnc(Nc2ccc(N3CCOCC3)cc2)c(Cl)c1	63.1*[fluorescence artefact?]	/	60.6	116.9	98.7	86.2*[fluorescence artefact?]
Brc1cccc(-c2nnc(-c3ccccc3)o2)c1	11.5	102.5	107.7	92.5	80.2	3.1
O=C(NC1CC1)C1CCCN1S(=O)(=O)c1ccc2ccccc2c1 (configuration not stated)	-27.3	94.9	111.7	77.8	18.3*	-25.7
COC(=O)c1ccc(C(=O)OC)c(NC(=O)CN(c2ccc3c(c2)OCO3)S(C)(=O)=O)c1	-2.8	98.6	99.0	94.9	89.7	-6.2
Cc1ccc(N(Cc2ccccc2F)S(C)(=O)=O)cc1C	-3.8	101.9	120.8	107.6	106.6	-6.2
CCOC(=O)C1CCN(C(=O)c2cccnc2Cl)CC1	-5.4	111.4	102.7	100.4	102.8	-4.3
Cn1ncc(N=Cc2ccccc2O)c1C(=O)Nc1ccccc1	3.9	104.7	151.4	97.9	36.8*	2.5
Cc1c(C(=O)OCC(C)C)[nH]c2c1C(=O)CC(c1ccco1)C2 (configuration not stated)	38.4	51.2	95.5	43.9	16.7*	35.5
O=C(Nc1ccc(N2CCN(C(=O)c3ccccc3)CC2)cc1)c1ccc(Br)o1	-0.3	101.7	100.5	79.4	69.8	8.9
CCOC(=O)c1ccc(NC(=O)CC2SC(=NC)N(C)C2=O)cc1 (configuration not stated)	-7.5	/	91.2	93.7	82.1	-4.5
COc1cc(/C=C(/C(=O)c2cccs2)c2nc3ccccc3[nH]2)cc(OC)c1O	2.4	18.6*	79.1	102.3	2.6*	-1.1
COc1ccc(F)cc1S(=O)(=O)Nc1ccc(C)cc1	1.7	101.9	118.1	81.9	53.7	0.6
COc1ccc(S(=O)(=O)Cc2ccccc2)cc1N	4.9	95.1	88.5	91.2	36.9*	2.7
CC(=O)Cc1nsc(NC(=O)c2ccc(-c3cc(C(F)(F)F)ccc3Cl)o2)n1	-0.5	72.8	122.9	66.5	/	3.5
CCCCOc1ccc2c(C)cc(=O)oc2c1OCCCC	3.0	104.5	90.7	92.8	86.3	-2.4
Cc1ccc2nc(SCC(=O)Nc3cc(C)on3)[nH]c2c1	9.4	107.0	107.5	93.2	91.9	25.9
COC(=O)c1ccc(Cn2nc(C)c(Br)c2C)cc1	-5.1	101.0	101.6	100.2	88.9	65.7*[fluorescence artefact?]
CCOc1ccccc1Nc1nc2ccccc2n2cnnc12	25.4	95.7	368.0*[fluorescence artefact?]	81.3	66.6	42.6
CCOC(=O)/C=C1\SCC(=O)N1Cc1nnc(-c2ccccc2Br)o1	59.3*[fluorescence artefact?]	92.8	58.6	83.5	80.9	41.5
CCOC(=O)c1[nH]c2c(c1C)C(=O)CC(c1ccc(OC)c(OC)c1)C2 (configuration not stated)	-3.1	95.8	112.8	92.8	97.7	4.0
COc1cc(N2C(=O)CSC23C(=O)Nc2ccccc23)cc(OC)c1OC (configuration not stated)	14.7	94.5	106.0	96.9	101.2	2.2
O=C(NCC(=O)N(c1ccccc1)C(C(=O)NCC1CCCO1)c1ccccc1)c1ccco1 (configuration not stated)	-4.6	98.7	114.6	83.2	93.2	-3.4
O=C1c2sc3nc4c(c(=O)n3c2C(=O)N1c1ccccc1)CCC4	-3.5	90.4	94.8	98.2	34.8*	8.6
O=C(O)CSc1nc(-c2ccccc2)nc2c1oc1ccccc12	-10.8	96.4	112.0	90.8	65.4	-1.7
SMILES	ERa coact inh	Lung fibro prol	ERa coact pot	HUVEC inhibit	H69AR growth 86K	ERb coact inh
COc1ccc(/C=C/C(=O)NC(=S)NNC(=O)c2ccco2)cc1	-16.9	62.8	101.1	43.1	31.5*	-10.4
CCc1c(C)nc2ncnn2c1N1CCC(C(=O)Nc2ccc(C)cc2)CC1	-4.6	99.5	100.8	100.7	35.0*	-8.2
CCOc1ccccc1-c1nc(-c2ccc(NC(=O)c3ccc(Br)o3)cc2)no1	29.8	74.0	384.3*	54.0	55.2	21.4
C#CC[N+]1(CC#Cc2ccc(C#CC[N+]3(CC#C)CCOCC3)cc2)CCOCC1	45.3	99.8	81.5	92.4	90.2	59.6*[fluorescence artefact?]
CSC1=NC2C(N1)N(C)C(=O)N2C (configuration not stated)	-4.9	109.1	109.9	104.1	88.9	4.9
O=C1c2sc3nc4ccccc4n3c2C(=O)N1c1ccccc1Cl	0.9	70.8	112.1	71.6	2.9*	46.4
CCCN(CCC)C(=O)C1CCN(c2cc(C)nc3c(-c4ccc(OC)c(OC)c4)c(C)nn23)CC1	1.1	94.9	104.9	94.3	34.2*	-10.6
CC1CCN(S(=O)(=O)c2ccc3c(c2)oc(=O)n3CC(=O)N2CCc3ccccc3C2)CC1	-1.1	86.3	111.7	91.9	18.3*	6.3
Cc1ccc(CS(=O)(=O)CCC(=O)N2CCOCC2)cc1	1.5	99.0	111.2	101.8	95.2	26.5
Cc1ccc2[nH]c3c(N4CCN(Cc5ccc6c(c5)OCO6)CC4)ncnc3c2c1	1.5	92.5	112.2	40.8	53.9	-2.3
COC1(OC)C(/C=C/c2ccc(C)cc2)C(C#N)(C#N)C1(OC)OC (configuration not stated)	-55.4	54.5	114.9	87.4	12.2*	-2.2
Cc1ccc(Cn2nnc3c(=O)[nH]c(C4CCN(S(=O)(=O)c5cc(C)ccc5C)CC4)nc32)cc1	9.4	100.0	105.4	62.8	31.5*	2.5
CCCn1c(N2CCC(Cc3ccccc3)CC2)nc2c1c(=O)[nH]c(=O)n2C	7.6	89.9	78.9	77.2	41.3	-9.7
O=C(CCNS(=O)(=O)c1ccc(Cl)cc1)N1CCC2(O)CCCCC2C1 (configuration not stated)	-7.4	92.1	116.8	95.5	/	1.3
COc1ccccc1NC(=O)c1cc2ccccc2o/c1=N\O	15.1	97.1	91.0	67.0	52.6	-1.3
CCOC(=O)c1c(NC(=O)Nc2ccc(Cl)cc2)sc(C)c1C	6.5	104.0	94.6	90.0	96.8	-3.3
CCC(=O)N1CCN(c2ccc(Cl)cc2NC(=O)c2ccc(Br)o2)CC1	-3.9	94.0	71.6	101.9	102.0	-2.5
COc1cc(C)nc(N2CCC(C(=O)NC3CCCCC3)CC2)n1	6.2	98.7	99.3	98.7	88.7	13.2
Cc1nn(Cc2cccc(C(=O)NCC(C)C)c2)c(C)c1Br	-1.4	88.5	113.8	100.0	93.6	-3.0
